Shown are actives, neighbours in structure and some others; about 2.6% of the full set was active somewhere.
SMARCA2 act = SMARCA2 function activation, primary screen; 370,000 tested, 1% active; activation, % at 9.1 µM; MG213 cells, MMTV-luciferase reporter, dexamethasone, overnight; in the data active = activation above about 7.8%;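 note: 0% = vehicle wells and 100% = reference activator wells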
ASAP1 inh = inhibitors of human ASAP1 ArfGAP activity; AID 624377; Q9ULH1; ASAP1-stimulated ARF1 GTP hydrolysis, GDP FP detection; 360,000 tested, 0.19% active; inhibition, % at 16.5 µM; in the data active = inhibition above about 25%;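 note: 0% = vehicle with enzyme and substrate and 100% = no enzyme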
Target sequence (Q9ULH1 325-724 limits assumed): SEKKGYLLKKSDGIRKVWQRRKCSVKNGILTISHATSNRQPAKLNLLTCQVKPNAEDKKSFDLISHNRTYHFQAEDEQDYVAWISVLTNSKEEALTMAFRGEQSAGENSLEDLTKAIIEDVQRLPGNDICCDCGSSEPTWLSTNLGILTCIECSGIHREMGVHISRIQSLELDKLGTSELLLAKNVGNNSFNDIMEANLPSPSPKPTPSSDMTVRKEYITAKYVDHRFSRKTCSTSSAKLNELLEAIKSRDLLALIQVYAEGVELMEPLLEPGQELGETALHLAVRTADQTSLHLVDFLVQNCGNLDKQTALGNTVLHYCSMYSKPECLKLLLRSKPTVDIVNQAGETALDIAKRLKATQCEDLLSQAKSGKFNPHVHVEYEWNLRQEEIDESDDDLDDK
esBAF inh = inhibitors of esBAF chromatin remodeling in mouse ES cells. Bmi1-luciferase knock-in reporter, 24 h; 100% = twice the neutral-well signal. reporter increase, % at 12.5 µM. 350,000 tested, 2% active; in the data active = activation above about 40%;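 note: 0% = median of the plate's neutral control wells and 100% = double that signal; a rise in the Bmi1 reporter signal indicates esBAF inhibition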
ARFGAP1 inh = rat ARFGAP1 inhibition | Q62848 | Arfgap1-stimulated ARF1 GTP hydrolysis, GDP FP detection | inhibition, % at 16.5 µM | 360,000 tested, 0.26% active;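 active = inhibition above a per-plate limit, mean inhibition of low control wells plus 3 SD, cut at about 25% in these data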;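 note: 0% = DMSO wells with enzyme and 100% = wells lacking Arfgap1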
Target sequence (Q62848 1-136 limits assumed): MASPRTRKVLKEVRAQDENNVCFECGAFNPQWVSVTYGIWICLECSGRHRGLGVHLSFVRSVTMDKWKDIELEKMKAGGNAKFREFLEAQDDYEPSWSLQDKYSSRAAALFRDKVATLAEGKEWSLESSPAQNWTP
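System: truncated rat Arfgap1 GAP domain / Benchmarks: high control wells lacking Arfgap1, low control full reaction with DMSO / Times: compound-enzyme preincubation 20 min, reaction 120 min, detection 60 min, 25 °C / Repeats: one replicate per compound / Also added: human ARF1(Δ1-17)-GTP substrate / Measured by: Tracer-displacement fluorescence polarization with EDTA stop, 620/688 nm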
An asterisk follows results filed as active; ? = inconclusive; . = no result given.

SMILES | SMARCA2 act | ASAP1 inh | esBAF inh | ARFGAP1 inh
O=C(NCc1ccc2c(c1)OCO2)Nc1cccc(Cl)c1 | 5.7 | 14.2 | 67.1* | 12.8
O=C1C=C(c2ccc3[nH]ccc3c2)CCC1 | 5.6 | -17.6 | 88.0* | -6.1
O=C(Nc1ccc(Cl)cc1)N1CCc2ccccc2C1 | 3.0 | -7.1 | 47.8* | -5.1
C[C@@H]1CN([C@H](C)CO)C(=O)c2cc(C3=CCCC3)cnc2O[C@H]1CN(C)Cc1ccc(C(=O)O)cc1 | . | . | 0.9 | .
N#CCC(=O)Nc1nc(-c2ccc3c(c2)OCCO3)cs1 | 4.3 | 5.9 | . | -4.7
CC(=O)c1c(C)[nH]c(C(=O)OCc2ccccc2)c1C | 1.1 | 0.9 | 39.9* | 1.6
Cc1ccc(C(=O)NCCn2ccc3ccccc32)cc1[N+](=O)[O-] | -0.9 | -7.2 | . | 2.1
C[C@@H]1CN([C@@H](C)CO)C(=O)c2cc(NC(=O)CCC(F)(F)F)ccc2O[C@@H](C)CCCCO[C@H]1CN(C)Cc1ccc2c(c1)OCO2 | . | . | 0.8 | .
COc1ccc(S(=O)(=O)N(C)C[C@@H]2Oc3ccc(NC(=O)Cn4cnnn4)cc3C(=O)N([C@@H](C)CO)C[C@@H]2C)cc1 | . | . | 4.3 | .
C#CCn1c(=NC(=O)c2ccc(Cl)s2)sc2cccc(OC)c21 | 0.3 | 3.2 | 49.8* | -7.7
N#CC1=C(SCC(=O)Nc2ccccc2)NC(=O)CC1c1ccco1 (configuration not stated) | 3.9 | 2.5 | 79.0* | -9.6
COc1ccc(C(=O)Cn2c(Cl)nc3c2c(=O)n(C)c(=O)n3C)cc1 | -2.0 | -4.1 | -8.4 | -4.2
Cc1ccc(-c2cc3ccccc3nc2N)cc1 | -1.3 | -6.9 | 46.9* | -1.3
Cc1noc(C)c1S(=O)(=O)Nc1ccc2c(c1)C(=O)N([C@H](C)CO)C[C@H](C)[C@@H](CN(C)C(=O)Nc1ccc(F)cc1)O2 | . | . | 0.6 | .
CSc1cccc(NC(=O)c2[nH]c(C)c(C(C)=O)c2C)c1 | 4.6 | -12.3 | 64.6* | 4.1
CCCCOC(=O)c1ccc(Nc2ncnc3nc[nH]c23)cc1 | -0.4 | 4.8 | 48.4* | -12.6
O=c1cnn(-c2ccc(Cl)cc2Cl)c(-c2ccccc2)c1 | -1.4 | 9.3 | 48.7* | -8.9
Cc1ccccc1CSCC(=O)Nc1ccccc1F | 1.6 | 2.8 | 48.1* | -7.3
CCOC(=O)C1=C(CSc2nc3c(cc2C#N)CCC3)OC(N)=C(C#N)C1c1ccccc1 (configuration not stated) | 4.6 | 0.3 | 5.9 | -3.6
O=c1cc(-c2ccccc2)oc2cccc(O)c12 | 0.5 | -2.3 | 45.1* | -0.9
Cc1nc2cc3c(cc2c(C)c1C(=O)OC(C)C)OCO3 | 3.2 | 4.4 | 46.0* | 1.3
CCCCOC(=O)Nc1ccc(C(=O)OC)cc1 | 1.6 | 5.0 | 78.6* | 4.1
CCC(=O)N1C[C@@H](C)[C@H](OC)CN(C)C(=O)c2ccc(NC(=O)c3cnccn3)cc2OC[C@H]1C | . | . | -3.0 | .
O=C(COc1ccccc1Cl)Nc1ccc2c(c1)OCCO2 | 5.5 | -1.9 | 48.5* | -19.1
C[C@H]1CN([C@@H](C)CO)C(=O)CCCn2cc(nn2)CO[C@@H]1CN(C)Cc1ccc2c(c1)OCCN2C | . | . | 1.0 | .
SMILES | SMARCA2 act | ASAP1 inh | esBAF inh | ARFGAP1 inh
O=C(Nc1ccc(Cl)cc1Cl)NC1CCCC1 | 2.5 | 6.7 | 18.2 | -4.0
COc1ccc(C(=O)O/N=C(\N)c2ccccc2)cc1OC | 6.5 | 2.4 | ? | 1.9
O=C(N/N=C\c1ccc(Cl)s1)c1cccs1 | 1.5 | -2.0 | 72.3* | 0.7
CCCCCC(=O)N/N=C/c1ccc(N(C)C)cc1 | 0.6 | -11.8 | 51.5* | -4.9
CCC(=O)N1CCCCN2[C@H](CO)[C@H](c3ccc(-c4cccnc4)cc3)[C@H]2C1 | . | . | -4.9 | .
CC(C)NC(=O)N(C)C[C@@H]1Oc2ncc(C#CC3CCCC3)cc2C(=O)N([C@@H](C)CO)C[C@H]1C | . | . | 4.6 | .
CC(C)c1ccccc1NC(=O)Nc1nc(C(N)Cc2ccc(C(F)(F)F)cc2)cs1 (configuration not stated) | -1.8 | 12.6 | 1.4 | 12.1
O=C(N/N=C/c1cccs1)c1ccc2ccccc2c1 | 0.5 | 6.6 | 76.6* | 8.7
O=C(CSc1ccc(C(F)(F)F)cc1[N+](=O)[O-])Nc1ccccc1 | 2.0 | 31.5* | -4.0 | 17.8
CCCCNc1ncnc2c1cnn2-c1ccccc1 | 0.5 | -9.0 | 31.9 | 5.5
Cc1ccc2cc(N)ccc2n1 | 0.7 | 3.8 | . | 9.5
CSc1ccccc1OCc1cc(C(=O)NCC(C)Oc2cccnc2)no1 (configuration not stated) | 3.9 | 3.0 | 27.6 | 2.6
Cn1ncc([N+](=O)[O-])c1C(=O)Nc1ccc(Cl)cc1 | -3.9 | 2.7 | 4.6 | 10.4
COc1ccc(/C=N/NC(=O)c2cccc([N+](=O)[O-])c2)cc1OC | -1.1 | -5.7 | . | 4.0
Cc1ccc2nc(NC(=O)CCNS(=O)(=O)c3cccs3)sc2c1 | -0.6 | 15.9 | 69.6* | 3.7
COc1ccc(NC(=O)Nc2ccc3c(c2)CC(=O)N([C@H](C)CO)C[C@@H](C)[C@@H](CN(C)Cc2ccc(-c4ccccc4)cc2)O3)cc1 | . | . | -2.9 | .
O=C(NCC1COc2ccccc2O1)c1ccc(Br)s1 (configuration not stated) | 1.6 | -5.5 | 42.2* | -1.4
CCN(CC)c1ccc2cc(-c3nnc(-c4ccncc4)o3)c(=O)oc2c1 | 0.0 | 4.7 | 44.5* | -0.8
C/C(=N\NC(=O)c1ccc(Cl)cc1)c1ccccn1 | 2.1 | 2.0 | -9.4 | -0.2
CC(C)NC(=O)N(C)C[C@@H]1Oc2ccc(N(C)C)cc2CC(=O)N([C@H](C)CO)C[C@H]1C | . | . | 4.1 | .
Cc1nc(C2COc3ccccc3O2)sc1C(=O)O (configuration not stated) | -2.4 | 3.7 | 45.0* | -5.8
C[C@H](CO)N1C[C@H](C)[C@@H](CN(C)C(=O)c2ccccc2)Oc2ncc(C#CC3CC3)cc2C1=O | . | . | 1.8 | .
OC1CCC(Nc2ccn3nc(-c4cccc(Cl)c4)cc3n2)CC1 (configuration not stated) | 1.4 | 10.2 | ? | 1.3
COC(=O)c1ccc2c(=O)n(CC3CCCO3)c(SCC(=O)Nc3ccccc3Cl)nc2c1 (configuration not stated) | -1.5 | -4.8 | 50.1* | -11.4
C[C@H](CO)N1C[C@H](C)[C@H](CN(C)S(=O)(=O)c2cccs2)Oc2ccc(NC(=O)Cn3cnnn3)cc2C1=O | . | . | 1.6 | .
SMILES | SMARCA2 act | ASAP1 inh | esBAF inh | ARFGAP1 inh
Nn1c(COc2cccc(Cl)c2)nc2ccccc2c1=O | 1.8 | -8.3 | 44.5* | -8.3
COc1ccc(OC)c(NC(=O)c2ccc(Cl)cc2)c1 | -0.2 | -1.4 | -5.7 | -0.2
CCN1CCN(c2ccc(NC(=O)c3cccc(N4CCCC4=O)c3)cc2)CC1 | 5.0 | 1.7 | 60.2* | -10.1
Nc1n[nH]c(N)c1N=Nc1cccc(F)c1 | -1.1 | 11.5 | 29.9 | -2.4
CN1C[C@@H]2[C@H](c3ccccc31)[C@H](CO)N2C(=O)C1CCOCC1 | . | . | 3.2 | .
COc1ccc2cc(N3CCCC3=O)ccc2c1 | 0.6 | -3.4 | 48.2* | -11.6
